Source: paper PMC12272725 (Chemical Science, 2025)
Read-outs that look alike come from different tables or passages of the source.

Assays:
Assay type in all cases: cell-based, human
A549 cells [1] = tested on: A549 cells
Outline: (§1)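 Human cells (A549 lung cancer, RPE-1 non-cancerous epithelial) were incubated with test compound for 4 h, the medium was replaced, and the cells were either irradiated or kept dark, then incubated a further 48 h. Viability was read by resazurin. Irradiation was 510 nm for 10 min (non-extended BODIPYs) or 645 nm (extended BODIPYs). IC50 was found dark and irradiated. […]. PPIX was the positive control.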

RPE-1 cells = tested on: RPE-1 cells
Outline: as §1

A549 cells [2] = experiment: Intracellular total ROS generation, DCFH trap, A549 cells; settings: A549, 5 μM, 645 nm for 1 h
Outline: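 A549 cells were loaded with the total-ROS trap dichlorodihydrofluorescein (DCFH) and test compound, then irradiated at 645 nm for 1 h at 37 °C. The trap's fluorescence gave intracellular ROS generation. DCFH alone was the control.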

[3] = read-out: IC50 upon 645 nm irradiation, 645 nm for 1 h (9.00 J/cm2)

With C=CC1=C(C)c2cc3[nH]c(cc4nc(cc5[nH]c(cc1n2)c(C)c5CCC(=O)O)C(CCC(=O)O)=C4C)c(C)c3C=C [PPIX] the Phototoxicity index (A549 cells [1]; 510 nm for 10 min) was 220 ± 30, the Phototoxicity index (A549 cells [1]; 645 nm for 1 h) was 111 ± 4 and the IC50 (A549 cells [1]; [3]) was 0.9 ± 0.03 µM. For the same molecule, the Phototoxicity index (RPE-1 cells; 510 nm for 10 min) was 350 ± 120, the Phototoxicity index (RPE-1 cells; 645 nm for 1 h) was 360 ± 160 and the IC50 (RPE-1 cells; read-out: IC50 in the dark, dark, Table 3 (645 nm series)) was greater than 100 µM. The IC50 (RPE-1 cells; read-out: IC50 upon 510 nm irradiation, 510 nm for 10 min (2.44 J/cm2)) was 0.3 ± 0.1 µM, the IC50 (RPE-1 cells; [3]) was 0.3 ± 0.1 µM and the “Intracellular ROS generation” value (A549 cells [2]) was “elevated above control”.
